Laboratory results published in ChEMBL document CHEMBL1140935, “Potent and selective inhibitors of breast cancer resistance protein (ABCG2) derived from the p-glycoprotein (ABCB1) modulator tariquidar” (J Med Chem, 2009).
The source made the active and inactive calls. The calls are words filed in the database; no cut-off is given here.

Experiments:
[1] = molecular target: T1, Broad substrate specificity ATP-binding cassette transporter ABCG2 (Homo sapiens, UniProt Q9UNQ0); assay: Inhibition of ABCG2 over-expressed in human MCF7/Topo cells at 7 to 10 uM by flow cytometric-based mitoxantrone efflux assay relative to fumitremorgin C; type: cell-based
T1 sequence (Q9UNQ0 whole entry): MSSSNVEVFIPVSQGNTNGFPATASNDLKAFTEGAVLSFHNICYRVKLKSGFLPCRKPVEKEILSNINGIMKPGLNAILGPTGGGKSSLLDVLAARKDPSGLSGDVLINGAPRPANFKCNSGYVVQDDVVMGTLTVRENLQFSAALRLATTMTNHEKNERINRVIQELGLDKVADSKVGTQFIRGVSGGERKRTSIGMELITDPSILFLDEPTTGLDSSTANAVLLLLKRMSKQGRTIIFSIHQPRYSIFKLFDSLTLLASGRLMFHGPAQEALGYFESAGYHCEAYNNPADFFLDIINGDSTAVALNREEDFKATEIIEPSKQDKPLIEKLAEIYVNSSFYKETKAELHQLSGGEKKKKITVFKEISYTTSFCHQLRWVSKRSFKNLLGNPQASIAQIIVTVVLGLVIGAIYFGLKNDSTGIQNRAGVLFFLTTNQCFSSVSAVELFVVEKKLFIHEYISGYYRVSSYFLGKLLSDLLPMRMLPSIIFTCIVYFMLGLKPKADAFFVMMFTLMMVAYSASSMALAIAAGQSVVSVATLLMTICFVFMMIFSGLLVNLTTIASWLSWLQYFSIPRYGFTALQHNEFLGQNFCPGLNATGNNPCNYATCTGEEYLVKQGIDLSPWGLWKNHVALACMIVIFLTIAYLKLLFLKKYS
How it was run: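 MCF-7/Topo cells, 1 × 10^6/mL, loaded 30 min at 37 °C with 20 µM mitoxantrone plus compound, then 1 h efflux in drug-free medium; flow cytometry. Maximal inhibition = effect at highest tested concentration (7 or 10 µM) relative to 10 µM fumitremorgin C (100%, ice-kept sample); geometric mean fluorescence.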

[2] = molecular target: T1, Broad substrate specificity ATP-binding cassette transporter ABCG2; assay: Inhibition of ABCG2 overexpressed in human MCF7/Topo cells by flow cytometric-based mitoxantrone efflux assay; type: cell-based
How it was run: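 MCF-7/Topo cells, 1 × 10^6/mL, incubated 30 min at 37 °C/5% CO2 with 20 µM mitoxantrone and graded modulator; washed, 1 h efflux in drug-free medium at 37 °C, PBS resuspension, flow cytometry.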

[3] = molecular target: T2, ATP-binding cassette sub-family C member 2 (Homo sapiens, UniProt Q92887); assay: Inhibition of ABCC2 overexpressed in MDCK cells […] by flow cytometric-based chloromethylfluorescein-diacetate accumulation assay; type: cell-based
T2 sequence (Q92887 whole entry): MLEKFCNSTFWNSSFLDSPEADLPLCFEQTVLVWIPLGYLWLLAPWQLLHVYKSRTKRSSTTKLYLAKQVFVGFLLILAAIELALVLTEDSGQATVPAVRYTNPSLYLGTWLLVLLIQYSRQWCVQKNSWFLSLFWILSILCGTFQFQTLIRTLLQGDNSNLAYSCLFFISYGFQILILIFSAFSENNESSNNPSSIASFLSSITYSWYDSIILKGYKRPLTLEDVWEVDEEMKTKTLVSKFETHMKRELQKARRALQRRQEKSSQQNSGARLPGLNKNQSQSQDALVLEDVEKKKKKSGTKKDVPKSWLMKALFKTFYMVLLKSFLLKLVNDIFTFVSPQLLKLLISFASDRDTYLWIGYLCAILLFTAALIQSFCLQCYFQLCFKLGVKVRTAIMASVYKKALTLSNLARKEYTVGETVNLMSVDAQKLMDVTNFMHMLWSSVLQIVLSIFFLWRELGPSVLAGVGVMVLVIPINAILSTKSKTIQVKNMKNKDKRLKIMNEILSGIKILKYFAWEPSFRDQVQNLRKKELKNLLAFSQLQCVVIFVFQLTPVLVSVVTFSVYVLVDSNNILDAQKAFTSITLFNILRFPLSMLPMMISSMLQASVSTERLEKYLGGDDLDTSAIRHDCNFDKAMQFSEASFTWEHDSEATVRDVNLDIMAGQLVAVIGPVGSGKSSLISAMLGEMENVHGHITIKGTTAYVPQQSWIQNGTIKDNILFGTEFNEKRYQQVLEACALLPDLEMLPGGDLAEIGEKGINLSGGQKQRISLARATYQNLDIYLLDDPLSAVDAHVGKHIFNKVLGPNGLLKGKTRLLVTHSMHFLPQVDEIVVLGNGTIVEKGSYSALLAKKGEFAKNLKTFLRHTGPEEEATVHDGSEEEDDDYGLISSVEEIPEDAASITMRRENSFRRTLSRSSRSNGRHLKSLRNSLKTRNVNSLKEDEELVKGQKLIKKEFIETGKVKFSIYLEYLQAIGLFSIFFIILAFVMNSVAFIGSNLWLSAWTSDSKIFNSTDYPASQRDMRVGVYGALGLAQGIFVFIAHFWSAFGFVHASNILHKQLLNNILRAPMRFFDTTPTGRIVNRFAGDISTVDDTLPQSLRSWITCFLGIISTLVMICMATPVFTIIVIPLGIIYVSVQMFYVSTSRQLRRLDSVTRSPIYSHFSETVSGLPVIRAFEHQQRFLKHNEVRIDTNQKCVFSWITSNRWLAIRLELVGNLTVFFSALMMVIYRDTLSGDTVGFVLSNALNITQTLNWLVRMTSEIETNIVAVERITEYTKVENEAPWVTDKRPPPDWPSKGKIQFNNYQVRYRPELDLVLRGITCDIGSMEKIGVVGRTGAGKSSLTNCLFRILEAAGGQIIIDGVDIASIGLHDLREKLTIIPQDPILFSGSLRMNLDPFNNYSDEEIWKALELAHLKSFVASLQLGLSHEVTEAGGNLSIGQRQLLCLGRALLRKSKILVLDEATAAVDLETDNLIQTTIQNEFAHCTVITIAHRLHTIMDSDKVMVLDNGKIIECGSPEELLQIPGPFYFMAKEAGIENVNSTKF

[4] = molecular target: T3, ATP-dependent translocase ABCB1 (Homo sapiens, UniProt P08183); assay: Inhibition of ABCB1 overexpressed in human KBv1 cells by flow cytometric-based calcein-AM efflux assay; type: cell-based
T3 sequence (P08183 whole entry): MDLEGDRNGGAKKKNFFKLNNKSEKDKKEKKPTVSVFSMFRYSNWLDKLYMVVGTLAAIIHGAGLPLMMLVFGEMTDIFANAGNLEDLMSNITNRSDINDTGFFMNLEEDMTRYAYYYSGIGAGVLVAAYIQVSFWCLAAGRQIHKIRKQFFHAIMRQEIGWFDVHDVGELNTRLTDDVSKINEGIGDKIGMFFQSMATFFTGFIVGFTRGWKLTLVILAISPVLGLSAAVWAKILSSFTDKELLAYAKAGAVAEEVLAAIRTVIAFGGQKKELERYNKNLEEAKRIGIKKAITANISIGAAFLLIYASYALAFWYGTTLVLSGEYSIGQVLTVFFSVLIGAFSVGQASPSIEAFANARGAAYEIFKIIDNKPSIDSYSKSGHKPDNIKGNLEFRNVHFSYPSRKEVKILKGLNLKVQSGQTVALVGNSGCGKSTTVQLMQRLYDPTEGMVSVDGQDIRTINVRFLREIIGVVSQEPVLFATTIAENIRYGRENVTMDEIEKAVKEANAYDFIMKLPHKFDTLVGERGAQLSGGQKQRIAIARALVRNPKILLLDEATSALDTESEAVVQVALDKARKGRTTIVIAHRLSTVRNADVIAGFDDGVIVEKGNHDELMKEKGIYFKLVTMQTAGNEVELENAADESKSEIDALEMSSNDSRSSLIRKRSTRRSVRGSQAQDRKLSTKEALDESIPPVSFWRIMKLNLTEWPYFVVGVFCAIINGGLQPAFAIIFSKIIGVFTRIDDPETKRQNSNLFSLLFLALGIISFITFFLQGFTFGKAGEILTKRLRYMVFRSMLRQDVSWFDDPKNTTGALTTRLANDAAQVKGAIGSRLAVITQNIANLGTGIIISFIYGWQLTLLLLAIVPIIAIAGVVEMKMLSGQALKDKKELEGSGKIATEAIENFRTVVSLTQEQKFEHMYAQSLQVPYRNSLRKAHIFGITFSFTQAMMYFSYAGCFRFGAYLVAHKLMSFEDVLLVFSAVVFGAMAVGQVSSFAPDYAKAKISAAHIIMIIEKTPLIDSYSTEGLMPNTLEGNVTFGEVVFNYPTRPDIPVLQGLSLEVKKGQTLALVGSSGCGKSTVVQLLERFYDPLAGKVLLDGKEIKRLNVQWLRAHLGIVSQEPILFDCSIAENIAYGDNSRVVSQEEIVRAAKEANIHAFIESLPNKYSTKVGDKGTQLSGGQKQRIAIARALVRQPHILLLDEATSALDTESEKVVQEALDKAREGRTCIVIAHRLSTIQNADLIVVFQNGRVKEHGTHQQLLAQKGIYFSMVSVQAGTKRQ

[5] = molecular target: T2, ATP-binding cassette sub-family C member 2; assay: Inhibition of ABCC2 overexpressed in MDCK cells […] up to 50 uM by flow cytometric-based chloromethylfluorescein-diacetate accumulation assay; type: cell-based; settings: dog
ABCB1 [6] = molecular target: T4, ABCB1 (Homo sapiens, UniProt P08183); assay: (§1) Inhibition of ABCB1 overexpressed in human KBv1 cells at 10 uM by flow cytometric-based calcein-AM efflux assay; type: cell-based; settings: KBv1 cells overexpressing ABCB1, probe calcein-AM
T4 sequence (P08183 whole entry): as above
How it was run: (§2)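 Done on KBv1 cells (ABCB1-overexpressing KB subclone), maintained in DMEM with 10% FCS and 270 ng/mL vinblastine. Intracellular calcein fluorescence from calcein-AM was measured by flow cytometry in the presence of test compound.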

ABCB1 [7] = molecular target: T4, ABCB1; assay: Inhibition of ABCB1 overexpressed in human KBv1 cells at 100 uM by flow cytometric-based calcein-AM efflux assay; type: cell-based; settings: KBv1 cells overexpressing ABCB1, probe calcein-AM; how it was run: as §2
MCF7 [8] = assay: Cytotoxicity against ABCG2 positive topotecan-resistant human MCF7 cells up to 100 nM by chemosensitivity assay
[9] = Cytotoxicity against ABCG2 negative human U373MG cells by chemosensitivity assay; type: ADME, cell-based; settings: u-373mg atcc
How it was run: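 Proliferating ABCG2/ABCB1-nonexpressing U-373 MG glioblastoma cells (EMEM, 5% FCS, 37 °C, 5% CO2) seeded in 96-well plates, medium replaced after 2-3 days with drug or vehicle (1000-fold feed solutions); 16 wells per concentration. Cells fixed with glutardialdehyde at various times, stained with crystal violet, absorbance 578 nm; corrected T/C and cytocidal effect calculated.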

MCF7 [10] = assay: Potentiation of ABCG2 positive topotecan-induced cytotoxicity in topotecan-resistant human MCF7 cells at 100 nM by chemosensitivity assay
MCF7 [11] = assay: Cytotoxicity against ABCG2 positive topotecan-resistant human MCF7 cells up to 500 uM by chemosensitivity assay; type: functional, cell-based
How it was run: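 MCF-7/Topo cells (ABCG2-overexpressing, kept in EMEM with 5% FCS and 0.55 µM topotecan) were seeded into 96-well plates and grown 2-3 days. Test compound alone was then given under permanent exposure, against vehicle, with 16 wells per concentration. Cells were fixed with glutardialdehyde at various times and stained with crystal violet. A578 was read and corrected T/C% calculated.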

[12] = molecular target: T3, ATP-dependent translocase ABCB1; assay: as §1; type: cell-based; settings: kbv1, 10 µM; how it was run: as §2

SMILES | inhibition (INH) [1] [%] | IC50 [2] [nM] | IC50 [3] [nM] | IC50 [4] [nM] | Activity [5] | other results
COC(=O)c1ccc(C(=O)Nc2ccc(CCN3CCc4cc(OC)c(OC)cc4C3)cc2)cc1NC(=O)c1cnc(C)cn1 | 44 | 552 | > 20000 | > 57000 |  | 
COc1cc2c(cc1OC)CN(CCc1ccc(NC(=O)c3ccc(C)c(NC(=O)c4cnc5ccccc5c4)c3)cc1)CC2 | 52 | 1990 | > 50000 | > 15000 |  | 
COc1ccc2c3c([nH]c2c1)[C@H](C=C(C)C)N1C(=O)[C@@H]2CCCN2C(=O)[C@@H]1C3 [FUMITREMORGIN] | 100 | > 11000 |  |  | Not Active | inhibition at 10 µM (ABCB1 [6]): 0.8%; inhibition at 100 µM (ABCB1 [7]): 22%
COC(=O)c1ccc(C(=O)Nc2ccc(CCN3CCc4cc(OC)c(OC)cc4C3)cc2)cc1NC(=O)c1cnc2ccccc2n1 | 55 | 183 |  | > 34000 |  | 
COc1cc(NC(=O)c2cnc3ccccc3c2)cc(C(=O)Nc2ccc(CCN3CCc4cc(OC)c(OC)cc4C3)cc2)c1 | 43 | 977 |  | > 15000 | Not Active | 
COc1cc2c(cc1OC)CN(CCc1ccc(NC(=O)c3cccc4c(=O)c5cccc(OC)c5[nH]c34)cc1)CC2 | 46 |  |  |  | Not Active | 
COc1cc2c(cc1OC)CN(CCc1ccc(NC(=O)c3cc(OC)c(OC)cc3NC(=O)c3cnc4ccccc4c3)cc1)CC2 | 39 | 916 |  |  | Not Active | 
COC(=O)c1ccc(C(=O)Nc2ccc(CCN3CCc4cc(OC)c(OC)cc4C3)cc2)cc1NC(=O)c1cccnc1 | 47 | 1020 | > 20000 | > 14000 |  | 
COC(=O)c1ccc(C(=O)Nc2ccc(CCN3CCc4cc(OC)c(OC)cc4C3)cc2)cc1NC(=O)c1cnc2ccccc2c1 | 41 | 119 |  | 9450 | Not Active | Activity (MCF7 [8]): Active; Activity [9]: Toxic
CCCCC/C=C\C\C=C/C=C/C=C/[C@@H](SC[C@@H](NC(=O)CC[C@H](N)C(=O)O)C(=O)NCC(=O)O)[C@@H](O)CCCC(=O)O [LEUKOTRIEN C4] |  |  | < 150 |  |  | 
COC(=O)c1ccc(C(=O)Nc2ccc(CCN3CCc4cc(OC)c(OC)cc4C3)cc2)cc1NC(=O)c1cnccn1 | 38 | 632 | > 50000 | > 20000 |  | 
COC(=O)c1ccc(C(=O)Nc2ccc(CCN3CCc4cc(OC)c(OC)cc4C3)cc2)cc1NC(=O)c1ccc2ccccc2n1 | 56 | 60 | > 20000 | > 29000 |  | Activity (MCF7 [10]): Active
COc1ccc2c3c([nH]c2c1)[C@H](CC(C)C)N1C(=O)[C@H](CCC(=O)OC(C)(C)C)NC(=O)[C@@H]1C3 |  |  | > 50000 |  |  | Activity (MCF7 [11]): Active; inhibition at 10 µM (ABCB1 [6]): 1.6%; Activity (MCF7 [10]): Active
COC(=O)c1ccc(C(=O)Nc2ccc(CCN3CCc4cc(OC)c(OC)cc4C3)cc2)cc1NC(=O)c1ccc2ncccc2c1 | 25 | 179 |  |  |  | Activity [12]: Not Active
CN(C)C(=O)CCSC(SCCC(=O)O)c1cccc(/C=C/c2ccc3ccc(Cl)cc3n2)c1 (stereo unspecified) [MK-571] |  |  | > 1000 |  |  | 
COc1ccc(C(=O)Nc2ccc(CCN3CCc4cc(OC)c(OC)cc4C3)cc2)cc1NC(=O)c1cnc2ccccc2c1 | 63 | 317 |  | > 6000 | Not Active | 
COc1cc2c(cc1OC)CN(CCc1ccc(NC(=O)c3cc(NC(=O)c4cnc5ccccc5c4)c(OC)c(OC)c3)cc1)CC2 | 36 | 858 |  | > 17000 | Not Active | 
